According to PMC2164977 (The Journal of Cell Biology, 1999):
Non-standard residues stand in square brackets, D forms with d. Residues, ends and D or L forms follow the SMILES beside them. *: point of attachment. Sta = CC(C)C[C@H](N)[C@@H](O)CC(=O)O; Isovaleryl = CC(C)CC(=O)*

Columns and labels:
[1] = tested on: degradation activity of chloroplast extract (ATP-dependent, soluble metallopeptidase activity); assay: Degradation assay with chloroplast extract; type: biochemical; conditions: for effect on subfragment degradation in chloroplast extract: 30 min incubation, not shown
[2] = molecular target: SPP in chloroplast extract (Pisum sativum, UniProt Q40983); assay: Conversion of transit peptide to subfragment in chloroplast extract; type: biochemical
How it was run: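 [35S]methionine-labeled FD transit peptide is made by 3 min cleavage of preFD on immobilized SPP, then frozen, cleared and dialyzed. It is incubated with chloroplast extract (1:1) in 25 mM Hepes-KOH pH 7.5 at 24°C for 30 min with 1,10-phenanthroline at 0.1–10 mM. Percent substrate remaining is quantified by tricine SDS-PAGE.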

[3] = molecular target: T1, stromal processing peptidase (SPP) (Pisum sativum, UniProt Q40983); assay: Processing and transit peptide trimming by recombinant SPP; type: biochemical; conditions: not shown
How it was run: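 Time courses use reticulocyte-translated [35S]methionine precursors with biotin-tagged recombinant SPP (IPTG-induced E. coli, 30°C) bound to streptavidin magnetic beads. Reactions run in 25 mM Hepes-KOH pH 7.5, 2 mM PMSF, at 24°C, and are stopped by boiling in loading buffer. For preFD and preHSP21, 5 mM 1,10-phenanthroline is added at 2 or 5 min. Products are resolved by tricine SDS-PAGE and autoradiography.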

[4] = molecular target: T1, stromal processing peptidase (SPP); conditions: 10 mM NEM in binding assay; data not shown
How it was run: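 Recombinant biotin-tagged SPP from E. coli extract is captured on streptavidin magnetic beads. It is incubated 5 min at 24°C in 25 mM Hepes-KOH pH 7.5 with dialyzed [35S]methionine-labeled FD transit peptide or subfragment. Beads are washed twice in buffer, then eluted once with NaCl (0–1,000 mM), and the remaining material is released by boiling. Tricine SDS-PAGE, autoradiography and PhosphorImager quantification follow.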

[5] = tested on: nonspecific protease activity in rabbit reticulocyte lysate; assay: Nonspecific protease activity of the reticulocyte lysate; type: biochemical; conditions: 2 mM PMSF, supernatant of preHSP21 processing reaction, 1 h at 24°C
How it was run: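 To check lysate protease, [35S]methionine-labeled preHSP21 from reticulocyte lysate is processed 30 min at 24°C by bead-immobilized SPP. The supernatant holding the transit peptide subfragment is removed and incubated 1 h at 24°C, without inhibitor or with 2 mM PMSF. Remaining subfragment is read out.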

Chain of SPP in chloroplast extract (Q40983 143-1257): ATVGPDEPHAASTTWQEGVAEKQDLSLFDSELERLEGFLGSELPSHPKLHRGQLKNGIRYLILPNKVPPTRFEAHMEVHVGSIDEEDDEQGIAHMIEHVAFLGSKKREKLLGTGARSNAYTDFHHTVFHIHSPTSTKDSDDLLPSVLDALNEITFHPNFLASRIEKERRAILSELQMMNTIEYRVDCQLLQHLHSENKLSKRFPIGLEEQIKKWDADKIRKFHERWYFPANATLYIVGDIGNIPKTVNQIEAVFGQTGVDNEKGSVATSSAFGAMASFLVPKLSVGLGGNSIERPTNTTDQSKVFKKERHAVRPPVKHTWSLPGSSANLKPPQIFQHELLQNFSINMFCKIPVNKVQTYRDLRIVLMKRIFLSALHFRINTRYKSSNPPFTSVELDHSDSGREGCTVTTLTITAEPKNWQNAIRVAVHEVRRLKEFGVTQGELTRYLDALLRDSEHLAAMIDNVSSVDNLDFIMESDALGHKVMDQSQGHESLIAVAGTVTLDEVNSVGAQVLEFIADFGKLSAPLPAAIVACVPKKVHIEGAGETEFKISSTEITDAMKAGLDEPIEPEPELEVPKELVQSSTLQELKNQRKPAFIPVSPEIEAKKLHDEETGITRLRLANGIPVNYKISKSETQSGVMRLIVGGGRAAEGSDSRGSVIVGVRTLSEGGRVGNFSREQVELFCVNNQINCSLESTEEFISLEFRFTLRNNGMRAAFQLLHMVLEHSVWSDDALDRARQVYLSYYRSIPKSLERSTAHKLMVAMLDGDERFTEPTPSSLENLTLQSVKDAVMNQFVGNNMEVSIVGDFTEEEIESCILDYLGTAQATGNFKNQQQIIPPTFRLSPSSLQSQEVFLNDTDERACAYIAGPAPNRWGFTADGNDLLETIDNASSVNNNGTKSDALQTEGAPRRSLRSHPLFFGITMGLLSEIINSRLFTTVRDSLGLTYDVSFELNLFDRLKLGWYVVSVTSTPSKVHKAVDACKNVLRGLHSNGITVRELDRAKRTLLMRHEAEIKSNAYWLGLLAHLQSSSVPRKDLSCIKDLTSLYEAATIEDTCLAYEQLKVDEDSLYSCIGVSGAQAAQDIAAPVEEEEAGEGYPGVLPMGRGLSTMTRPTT
T1 sequence (Q40983 143-1257): as above

c1cnc2c(c1)ccc1cccnc12 [1,10-phenanthroline]
FD transit peptide subfragment remaining after 30 min in chloroplast extract ([1]; 1 mM 1,10-phenanthroline, 24°C): 86% | effect on degradation of the subfragment in chloroplast extract ([1]; 5 mM 1,10-phenanthroline, 30 min): inhibited | degradation of FD transit peptide subfragment in chloroplast extract ([1]; 10 mM 1,10-phenanthroline, 30 min, 24°C): no degradation | FD transit peptide left after 30 min in chloroplast extract ([2]; 1 mM 1,10-phenanthroline, 24°C): 16% | FD transit peptide remaining after 30 min in chloroplast extract ([2]; 10 mM 1,10-phenanthroline, 24°C): 80% | sensitivity of SPP relative to the degradation activity ([2]; SPP less sensitive than degradation activity): about tenfold

CC(C)C[C@H](NC(=O)[C@H]1O[C@@H]1C(=O)O)C(=O)NCCCCN=C(N)N [E64]
effect on subfragment degradation in chloroplast extract ([1]; 100 μM inhibitor): None of these inhibitors significantly decreased

CCN1C(=O)C=CC1=O [NEM, N-ethylmaleimide]
effect on SPP cleavage of precursors [3]: inhibited | effect on subfragment degradation in chloroplast extract ([1]; 10 mM inhibitor): None of these inhibitors significantly decreased | effect on interaction between SPP and FD transit peptide [4]: disrupted the interaction

O=S(=O)(F)Cc1ccccc1 [PMSF]
effect on subfragment degradation in chloroplast extract ([1]; 10 mM inhibitor): None of these inhibitors significantly decreased | HSP21 transit peptide subfragment remaining [5]: ~90%

CC(C)CC(=O)N[C@H](C(=O)N[C@H](C(=O)N[C@@H](CC(C)C)[C@@H](O)CC(=O)N[C@@H](C)C(=O)N[C@@H](CC(C)C)[C@@H](O)CC(=O)O)C(C)C)C(C)C [pepstatin] (Isovaleryl-VV[Sta]A[Sta]-OH)
effect on subfragment degradation in chloroplast extract ([1]; 100 μM inhibitor): None of these inhibitors significantly decreased
